Data as given in ChEMBL document CHEMBL1147968, “Novel lbeta-methylcarbapenems having cyclic sulfonamide moieties: synthesis and evaluation of in vitro antibacterial activity” (2007).
Values after ≈ are worked out from the molar mass of the structure shown.

What was measured:
Staphylococcus aureus [1] = test: Antibacterial activity against Staphylococcus aureus 1218 after 18 to 24 hrs by agar dilution method; type: functional
How it was run: (§1)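 MICs were determined by agar dilution on test agar. An overnight tryptosoy broth culture was diluted in the same broth to about 10⁶ cells/mL and spotted with an inoculating device onto agar containing serial twofold dilutions of compound. Plates were incubated at 37 °C for 18–20 h, and the MIC was the lowest concentration with no visible growth.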

Staphylococcus = test: Antibacterial activity against coagulase negative Staphylococcus after 18 to 24 hrs by agar dilution method; type: functional
How it was run: (§2)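 Agar dilution on test agar holding serial twofold dilutions of compound. Overnight tryptosoy broth cultures were diluted in the same broth to about 10⁶ cells/mL and spotted with an inoculating device. Plates were incubated at 37 °C for 18–20 h.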

Enterococcus faecalis = test: Antibacterial activity against Enterococcus faecalis 2347 after 18 to 24 hrs by agar dilution method; type: functional; how it was run: as §1
Streptococcus pyogenes = test: Antibacterial activity against Streptococcus pyogenes 9889 after 18 to 24 hrs by agar dilution method; type: functional; how it was run: as §2
Streptococcus agalactiae [2] = test: Antibacterial activity against Streptococcus agalactiae 32 after 18 to 24 hrs by agar dilution method; type: functional; how it was run: as §1
Streptococcus pneumoniae = test: Antibacterial activity against Streptococcus pneumoniae 0025 after 18 to 24 hrs by agar dilution method; type: functional; how it was run: as §1
Haemophilus influenzae = test: Antibacterial activity against Haemophilus influenzae 1210 after 18 to 24 hrs by agar dilution method; type: functional; how it was run: as §1
Escherichia coli [3] = test: Antibacterial activity against Escherichia coli 04 after 18 to 24 hrs by agar dilution method; type: functional; how it was run: as §1
Klebsiella pneumoniae [4] = test: Antibacterial activity against Klebsiella pneumoniae 523 after 18 to 24 hrs by agar dilution method; type: functional; how it was run: as §1
Citrobacter freundii = test: Antibacterial activity against Citrobacter freundii 323 after 18 to 24 hrs by agar dilution method; type: functional; how it was run: as §1
Enterobacter cloacae [5] = test: Antibacterial activity against Enterobacter cloacae 34 after 18 to 24 hrs by agar dilution method; type: functional; how it was run: as §1
Serratia marcescens [6] = test: Antibacterial activity against Serratia marcescens 3349 after 18 to 24 hrs by agar dilution method; type: functional; how it was run: as §1
Acinetobacter baumannii = test: Antibacterial activity against Acinetobacter baumannii 2289 after 18 to 24 hrs by agar dilution method; type: functional; how it was run: as §1
Pseudomonas aeruginosa [7] = test: Antibacterial activity against Pseudomonas aeruginosa 5455 after 18 to 24 hrs by agar dilution method; type: functional; how it was run: as §1
Streptococcus agalactiae [8] = test: Antibacterial activity against Streptococcus agalactiae B after 18 to 24 hrs by agar dilution method; type: functional; how it was run: as §1
Enterococcus durans = test: Antibacterial activity against Streptococcus durans D after 18 to 24 hrs by agar dilution method; type: functional; how it was run: as §1
Priestia megaterium = test: Antibacterial activity against Bacillus megaterium after 18 to 24 hrs by agar dilution method; type: functional; how it was run: as §1
Pseudomonas aeruginosa [9] = test: Antibacterial activity against Pseudomonas aeruginosa 9027 after 18 to 24 hrs by agar dilution method; type: functional; how it was run: as §1
Staphylococcus aureus [10] = test: Antibacterial activity against Staphylococcus aureus giorgio after 18 to 24 hrs by agar dilution method; type: functional; how it was run: as §1
Staphylococcus aureus [11] = test: Antibacterial activity against Staphylococcus aureus 209P after 18 to 24 hrs by agar dilution method; type: functional; how it was run: as §1
Staphylococcus aureus [12] = test: Antibacterial activity against Staphylococcus aureus 503 after 18 to 24 hrs by agar dilution method; type: functional; how it was run: as §1
Micrococcus luteus = test: Antibacterial activity against Micrococcus luteus ATCC 9341 after 18 to 24 hrs by agar dilution method; type: functional; how it was run: as §1
Pseudomonas aeruginosa [13] = test: Antibacterial activity against Pseudomonas aeruginosa 77/2 after 18 to 24 hrs by agar dilution method; type: functional; how it was run: as §1
Pseudomonas aeruginosa [14] = test: Antibacterial activity against Pseudomonas aeruginosa 110/2 after 18 to 24 hrs by agar dilution method; type: functional; how it was run: as §1
Pseudomonas aeruginosa [15] = test: Antibacterial activity against Pseudomonas aeruginosa 880/2 after 18 to 24 hrs by agar dilution method; type: functional; how it was run: as §1
Burkholderia cepacia = test: Antibacterial activity against Pseudomonas cepacia after 18 to 24 hrs by agar dilution method; type: functional; how it was run: as §1
Escherichia coli [16] = test: Antibacterial activity against Escherichia coli 086 after 18 to 24 hrs by agar dilution method; type: functional; how it was run: as §1
Escherichia coli [17] = test: Antibacterial activity against Escherichia coli 0114 after 18 to 24 hrs by agar dilution method; type: functional; how it was run: as §1
Escherichia coli [18] = test: Antibacterial activity against Escherichia coli 0126 after 18 to 24 hrs by agar dilution method; type: functional; how it was run: as §1
Escherichia coli [19] = test: Antibacterial activity against Escherichia coli V6311/65 after 18 to 24 hrs by agar dilution method; type: functional; how it was run: as §1
Escherichia coli [20] = test: Antibacterial activity against Escherichia coli TEM after 18 to 24 hrs by agar dilution method; type: functional; how it was run: as §1
Escherichia coli [21] = test: Antibacterial activity against Escherichia coli 1507 after 18 to 24 hrs by agar dilution method; type: functional; how it was run: as §1
Salmonella typhimurium = test: Antibacterial activity against Salmonella Typhimurium after 18 to 24 hrs by agar dilution method; type: functional, Salmonella enterica subsp. enterica serovar Typhimurium; conditions: Salmonella enterica; how it was run: as §1
Salmonella typhi = test: Antibacterial activity against Salmonella typhi after 18 to 24 hrs by agar dilution method; type: functional, Salmonella enterica subsp. enterica serovar Typhi; conditions: Salmonella enterica
How it was run: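 Agar dilution on test agar with serial twofold dilutions of compound. Overnight tryptosoy broth cultures diluted in the same broth to about 10⁶ cells/mL, then applied with an inoculating device. Plates incubated at 37 °C for 18–20 h.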

Salmonella = test: Antibacterial activity against Salmonella orion after 18 to 24 hrs by agar dilution method; type: functional; how it was run: as §1
[22] = Antibacterial activity against Salmonella give after 18 to 24 hrs by agar dilution method; type: functional, Salmonella enterica subsp. enterica serovar Give; conditions: Salmonella enterica; how it was run: as §1
Serratia marcescens [23] = test: Antibacterial activity against Serratia marcescens 370 after 18 to 24 hrs by agar dilution method; type: functional; how it was run: as §1
Klebsiella pneumoniae [24] = test: Antibacterial activity against Klebsiella pneumoniae 477 after 18 to 24 hrs by agar dilution method; type: functional; how it was run: as §1
Proteus mirabilis [25] = test: Antibacterial activity against Proteus mirabilis 112/3 after 18 to 24 hrs by agar dilution method; type: functional; how it was run: as §1
Enterobacter cloacae [26] = test: Antibacterial activity against Enterobacter cloacae after 18 to 24 hrs by agar dilution method; type: functional; how it was run: as §1
Enterobacter cloacae [27] = test: Antibacterial activity against Enterobacter cloacae 417 after 18 to 24 hrs by agar dilution method; type: functional; how it was run: as §1
Serratia marcescens [28] = test: Antibacterial activity against Serratia marcescens 6093 after 18 to 24 hrs by agar dilution method; type: functional; how it was run: as §1
Serratia marcescens [29] = test: Antibacterial activity against Serratia marcescens 14273 after 18 to 24 hrs by agar dilution method; type: functional; how it was run: as §1
Proteus mirabilis [30] = test: Antibacterial activity against Proteus mirabilis 174/3 after 18 to 24 hrs by agar dilution method; type: functional; how it was run: as §1
Proteus vulgaris = test: Antibacterial activity against Proteus vulgaris 868 after 18 to 24 hrs by agar dilution method; type: functional; how it was run: as §1
Providencia rettgeri [31] = test: Antibacterial activity against Proteus rettgeri 936 after 18 to 24 hrs by agar dilution method; type: functional; how it was run: as §1
Providencia rettgeri [32] = test: Antibacterial activity against Proteus rettgeri 937 after 18 to 24 hrs by agar dilution method; type: functional; how it was run: as §1
Pasteurella multocida = test: Antibacterial activity against Pasteurella multocida after 18 to 24 hrs by agar dilution method; type: functional; how it was run: as §1
Trueperella pyogenes = test: Antibacterial activity against Corynebacterium pyogenes after 18 to 24 hrs by agar dilution method; type: functional; how it was run: as §1
[33] = system: Corynebacterium diphtheriae; test: Antibacterial activity against Corynebacterium diphtheriae after 18 to 24 hrs by agar dilution method; type: functional; how it was run: as §1
Bacillus subtilis = test: Antibacterial activity against Bacillus subtilis ATCC 6633 after 18 to 24 hrs by agar dilution method; type: functional; how it was run: as §1
[34] = Antibacterial activity against Salmonella oranienburg after 18 to 24 hrs by agar dilution method; type: functional, Salmonella enterica subsp. enterica serovar Oranienburg; conditions: Salmonella enterica; how it was run: as §1

## C[C@@H](O)C1C(=O)N2C(C(=O)O)=C(S[C@@H]3CN[C@H](CN4CC(C)(C)NS4(=O)=O)C3)[C@H](C)C12 (stereo partly specified)
Staphylococcus aureus [1]
  MIC: 3.12 µg/mL (≈ 6.57 µM)
Staphylococcus
  MIC: 0.098 µg/mL (≈ 0.206 µM)
Enterococcus faecalis
  MIC: 6.25 µg/mL (≈ 13.2 µM)
Streptococcus pyogenes
  MIC: 0.01 µg/mL (≈ 0.0211 µM)
Streptococcus agalactiae [2]
  MIC: 0.02 µg/mL (≈ 0.0421 µM)
Streptococcus pneumoniae
  MIC: 0.02 µg/mL (≈ 0.0421 µM)
Haemophilus influenzae
  MIC: 6.25 µg/mL (≈ 13.2 µM)
Escherichia coli [3]
  MIC: 0.049 µg/mL (≈ 0.103 µM)
Klebsiella pneumoniae [4]
  MIC: 0.049 µg/mL (≈ 0.103 µM)
Citrobacter freundii
  MIC: 0.049 µg/mL (≈ 0.103 µM)
Enterobacter cloacae [5]
  MIC: 0.098 µg/mL (≈ 0.206 µM)
Serratia marcescens [6]
  MIC: 0.049 µg/mL (≈ 0.103 µM)
Acinetobacter baumannii
  MIC: 12.5 µg/mL (≈ 26.3 µM)
Pseudomonas aeruginosa [7]
  MIC: 3.12 µg/mL (≈ 6.58 µM)

## C[C@@H](O)[C@H]1C(=O)N2C(C(=O)O)=C(S[C@@H]3CN[C@H](C(=O)N(C)C)C3)[C@H](C)[C@H]12 [MEROPENEM]
Streptococcus agalactiae [8]
  MIC: 0.05 µg/mL (≈ 0.13 µM)
Enterococcus durans
  MIC: 0.8 µg/mL (≈ 2.09 µM)
Priestia megaterium
  MIC: 0.05 µg/mL (≈ 0.13 µM)
Pseudomonas aeruginosa [9]
  MIC: 0.4 µg/mL (≈ 1.04 µM)
Staphylococcus aureus [1]
  MIC: 6.25 µg/mL (≈ 16.3 µM)
Staphylococcus
  MIC: 0.098 µg/mL (≈ 0.256 µM)
Enterococcus faecalis
  MIC: 12.5 µg/mL (≈ 32.6 µM)
Streptococcus pyogenes
  MIC: 0.013 µg/mL (≈ 0.0339 µM)
Streptococcus agalactiae [2]
  MIC: 0.049 µg/mL (≈ 0.128 µM)
Streptococcus pneumoniae
  MIC: 0.01 µg/mL (≈ 0.0261 µM)
Haemophilus influenzae
  MIC: 3.12 µg/mL (≈ 8.15 µM)
Escherichia coli [3]
  MIC: 0.049 µg/mL (≈ 0.128 µM)
Klebsiella pneumoniae [4]
  MIC: 0.025 µg/mL (≈ 0.0652 µM)
Citrobacter freundii
  MIC: 0.025 µg/mL (≈ 0.0652 µM)
Enterobacter cloacae [5]
  MIC: 0.025 µg/mL (≈ 0.0652 µM)
Serratia marcescens [6]
  MIC: 0.049 µg/mL (≈ 0.128 µM)
Acinetobacter baumannii
  MIC: 12.5 µg/mL (≈ 32.6 µM)
Pseudomonas aeruginosa [7]
  MIC: 1.56 µg/mL (≈ 4.08 µM)
Staphylococcus aureus [10]
  MIC: 0.1 µg/mL (≈ 0.261 µM)
Staphylococcus aureus [11]
  MIC: 0.1 µg/mL (≈ 0.261 µM)
Staphylococcus aureus [12]
  MIC: 0.05 µg/mL (≈ 0.13 µM)
Micrococcus luteus
  MIC: 0.05 µg/mL (≈ 0.13 µM)
Pseudomonas aeruginosa [13]
  MIC: 0.8 µg/mL (≈ 2.09 µM)
Pseudomonas aeruginosa [14]
  MIC: 0.4 µg/mL (≈ 1.04 µM)
Pseudomonas aeruginosa [15]
  MIC: 0.2 µg/mL (≈ 0.522 µM)
Burkholderia cepacia
  MIC: 0.4 µg/mL (≈ 1.04 µM)
Escherichia coli [16]
  MIC: 0.05 µg/mL (≈ 0.13 µM)
Escherichia coli [17]
  MIC: 0.02 µg/mL (≈ 0.0522 µM)
Escherichia coli [18]
  MIC: 0.05 µg/mL (≈ 0.13 µM)
Escherichia coli [19]
  MIC: 0.01 µg/mL (≈ 0.0261 µM)
Escherichia coli [20]
  MIC: 0.02 µg/mL (≈ 0.0522 µM)
Escherichia coli [21]
  MIC: 0.02 µg/mL (≈ 0.0522 µM)
Salmonella typhimurium
  MIC: 0.05 µg/mL (≈ 0.13 µM)
Salmonella typhi
  MIC: 0.01 µg/mL (≈ 0.0261 µM)
Salmonella
  MIC: 0.1 µg/mL (≈ 0.261 µM)
[22]
  MIC: 0.02 µg/mL (≈ 0.0522 µM)
Serratia marcescens [23]
  MIC: 0.05 µg/mL (≈ 0.13 µM)
Klebsiella pneumoniae [24]
  MIC: 0.05 µg/mL (≈ 0.13 µM)
Proteus mirabilis [25]
  MIC: 0.1 µg/mL (≈ 0.261 µM)
Enterobacter cloacae [26]
  MIC: 0.01 µg/mL (≈ 0.0261 µM)
Enterobacter cloacae [27]
  MIC: 0.01 µg/mL (≈ 0.0261 µM)
Serratia marcescens [28]
  MIC: 0.05 µg/mL (≈ 0.13 µM)
Serratia marcescens [29]
  MIC: 0.2 µg/mL (≈ 0.522 µM)
Proteus mirabilis [30]
  MIC: 0.1 µg/mL (≈ 0.261 µM)
Proteus vulgaris
  MIC: 0.1 µg/mL (≈ 0.261 µM)
Providencia rettgeri [31]
  MIC: 0.1 µg/mL (≈ 0.261 µM)
Providencia rettgeri [32]
  MIC: 0.05 µg/mL (≈ 0.13 µM)
Pasteurella multocida
  MIC: 0.05 µg/mL (≈ 0.13 µM)
Trueperella pyogenes
  MIC: 0.05 µg/mL (≈ 0.13 µM)
[33]
  MIC: 0.02 µg/mL (≈ 0.0522 µM)
Bacillus subtilis
  MIC: 0.05 µg/mL (≈ 0.13 µM)
[34]
  MIC: 0.05 µg/mL (≈ 0.13 µM)
